Converted amounts (≈) assume the structure as drawn. The source made the active and inactive calls. The calls are words filed in the database; no cut-off is given here.
Columns and labels:
Type in all cases: functional
Bacillus subtilis = test: Antibacterial activity against Bacillus subtilis NCTC 9372 after 24 hrs; conditions: NCTC 9372, 24 h
Summary of the method: (§1)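 Agar dilution in Isosensitest agar at final compound levels of 128–1 μg/mL, from 10 mg/mL DMSO stocks. Solvent-only control plates covered the same DMSO range. Strains were pre-grown overnight on Columbia agar at 37 °C and multipoint-inoculated at 10 000 cfu/spot. Plates were read after 24 h at 37 °C. MIC was taken as the lowest concentration giving no visible growth, with tests repeated on a separate occasion.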

Streptococcus pyogenes = test: Antibacterial activity against Streptococcus pyogenes NCTC 8306 after 24 hrs; conditions: NCTC 8306, 24 h; summary of the method: as §1
Staphylococcus aureus [1] = test: Antibacterial activity against Staphylococcus aureus NCTC 6571 after 24 hrs; conditions: NCTC 6571, 24 h
Summary of the method: (§2)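 Agar dilution on Isosensitest agar with final 128−1 μg/mL compound from DMSO solution; DMSO-only control plates. Strains pre-grown overnight on Columbia agar at 37 °C, suspended in sterile water, diluted to give 10 000 cfu per spot. Incubated 37 °C, 24 h. MIC = lowest concentration completely inhibiting visible growth; repeated on a separate occasion.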

Enterococcus faecalis = test: Antibacterial activity against Enterococcus faecalis NCTC 775 after 24 hrs; conditions: NCTC 775, 24 h; summary of the method: as §1
[2] = system: Staphylococcus epidermidis; test: Antibacterial activity against Staphylococcus epidermidis NCTC 11047 after 24 hrs; conditions: NCTC 11047, 24 h; summary of the method: as §1
Listeria monocytogenes = test: Antibacterial activity against Listeria monocytogenes NCTC 11994 after 24 hrs; conditions: NCTC 11994, 24 h; summary of the method: as §1
Staphylococcus aureus [3] = test: Antibacterial activity against methicillin-resistant Staphylococcus aureus NCTC 11939 after 24 hrs; conditions: NCTC 11939, 24 h; summary of the method: as §2
[4] = system: Mycobacterium tuberculosis; test: Antimycobacterial activity against Mycobacterium tuberculosis H37Rv after 2 weeks by spot culture growth inhibition assay
Summary of the method: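 H37Rv grown as standing culture in 7H9 + 10% ADC + 0.05% Tween-80 to McFarland 1, checked for contamination on blood agar. Culture diluted to 10³ cfu/mL; 10 μL spotted onto 7H10 agar + 10% OADC with compound, 37 °C, 2 weeks. Controls: DMSO (negative), isoniazid (positive). MIC = lowest concentration with no growth.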

Enterococcus faecium = test: Antibacterial activity against Enterococcus faecium NCTC 7171 after 24 hrs; conditions: NCTC 7171, 24 h; summary of the method: as §1
K562 = test: Growth inhibition of human K562 cells after 48 hrs by sulforhodamine B assay; conditions: K562, 48 h, pooled result: one value given for 6 cell lines, strains, targets or settings
Summary of the method: (§3)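 Run at the NCI Developmental Therapeutics Program under the standard DTP NCI60 protocol. Total cell protein was measured by sulforhodamine B staining at time 0 and after 48 h exposure. GI50, the concentration giving a 50% reduction of growth, was estimated from dose–response curves.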

Escherichia coli = test: Antibacterial activity against Escherichia coli NCTC 10418 after 24 hrs; conditions: NCTC 10418, 24 h; summary of the method: as §1
Candida albicans = test: Antifungal activity against Candida albicans ATCC 90028 after 24 hrs; conditions: ATCC 90028, 24 h; summary of the method: as §1
Nakaseomyces glabratus = test: Antifungal activity against Candida glabrata NCPF 9725 after 24 hrs; conditions: NCPF 9725, 24 h; summary of the method: as §1
[5] = Growth inhibition of human NCI60 cells after 48 hrs by sulforhodamine B assay; conditions: NCI60, 48 h; summary of the method: as §3

COc1ccc(C/C(=N\O)C(=O)NCCc2cc(Br)c(OCCCN(C)C)c(Br)c2)cc1Br
MIC (Bacillus subtilis): 32 µg/mL (≈ 49.2 µM)
MIC (Streptococcus pyogenes): 32 µg/mL (≈ 49.2 µM)
MIC (Staphylococcus aureus [1]): 32 µg/mL (≈ 49.2 µM)
MIC (Enterococcus faecalis): 64 µg/mL (≈ 98.4 µM)
MIC [2]: 64 µg/mL (≈ 98.4 µM)
MIC (Listeria monocytogenes): 64 µg/mL (≈ 98.4 µM)
MIC (Staphylococcus aureus [3]): 64 µg/mL (≈ 98.4 µM)
MIC ([4]; 336 h): 25 µg/mL (≈ 38.4 µM)
MIC (Enterococcus faecium): 64 µg/mL (≈ 98.4 µM)

CN[C@@H](Cc1cc(Br)c(OC)c(Br)c1)C(=O)NCCc1cc(Br)c(OCCCN(C)C)c(Br)c1
GI50 (K562; read-out: GI50): 2.17 µM
GI50 (K562; read-out: pGI50 (converted)): 4.79 µM

CN(C)CCCOc1c(Br)cc(CCN)cc1Br
MIC [4]: inactive

CNC(Cc1cc(Br)c(OC)c(Br)c1)C(=O)NCCCOc1c(Br)cc(CCN(C)C)cc1Br.Cl (centres undefined) [ANOMOIAN A]
MIC (Bacillus subtilis): 32 µg/mL
MIC (Streptococcus pyogenes): 64 µg/mL
MIC (Escherichia coli): 64 µg/mL
MIC (Staphylococcus aureus [1]): 64 µg/mL
MIC [2]: 64 µg/mL
MIC (Listeria monocytogenes): 64 µg/mL
MIC (Staphylococcus aureus [3]): 64 µg/mL
MIC ([4]; 336 h): 25 µg/mL
MIC (Enterococcus faecium): 64 µg/mL

COc1c(Br)cc(C[C@@H](C(=O)NCCc2cc(Br)c(OCCCN(C)C)c(Br)c2)N(C)C)cc1Br [APLYZANZINE A]
MIC (Bacillus subtilis): 16 µg/mL (≈ 21.5 µM)
MIC (Streptococcus pyogenes): 16 µg/mL (≈ 21.5 µM)
MIC (Escherichia coli): 32 µg/mL (≈ 43.1 µM)
MIC (Staphylococcus aureus [1]): 32 µg/mL (≈ 43.1 µM)
MIC (Candida albicans): 64 µg/mL (≈ 86.1 µM)
MIC (Enterococcus faecalis): 32 µg/mL (≈ 43.1 µM)
MIC [2]: 16 µg/mL (≈ 21.5 µM)
MIC (Listeria monocytogenes): 32 µg/mL (≈ 43.1 µM)
MIC (Staphylococcus aureus [3]): 32 µg/mL (≈ 43.1 µM)
MIC ([4]; 336 h): 25 µg/mL (≈ 33.6 µM)
MIC (Enterococcus faecium): 32 µg/mL (≈ 43.1 µM)
MIC (Nakaseomyces glabratus): 64 µg/mL (≈ 86.1 µM)

COc1ccc(C[C@H](N)C(=O)NCCc2cc(Br)c(OCCCN(C)C)c(Br)c2)cc1Br [SUBEREDAMINE A]
MIC (Bacillus subtilis): 64 µg/mL (≈ 101 µM)
MIC [2]: 64 µg/mL (≈ 101 µM)
MIC ([4]; 336 h): 50 µg/mL (≈ 78.6 µM)

CN[C@@H](Cc1ccc(OC)c(Br)c1)C(=O)NCCc1cc(Br)c(OCCCN(C)C)c(Br)c1 [SUBEREDAMINE B]
GI50 ([5]; read-out: GI50): 5.47 µM
GI50 ([5]; read-out: pGI50 (converted)): 4.79 µM
MIC ([4]; 336 h): 40 µg/mL (≈ 61.5 µM)
